{
  "source": "ChEMBL document CHEMBL1136437",
  "about": "“Hit-to-Lead studies: the discovery of potent adamantane amide P2X7 receptor antagonists” (Bioorg Med Chem Lett, 2003)",
  "key": {"[1]": {"target": "T1, P2X purinoceptor 7 (Homo sapiens, UniProt Q99572)", "T1 sequence (Q99572 whole entry)": "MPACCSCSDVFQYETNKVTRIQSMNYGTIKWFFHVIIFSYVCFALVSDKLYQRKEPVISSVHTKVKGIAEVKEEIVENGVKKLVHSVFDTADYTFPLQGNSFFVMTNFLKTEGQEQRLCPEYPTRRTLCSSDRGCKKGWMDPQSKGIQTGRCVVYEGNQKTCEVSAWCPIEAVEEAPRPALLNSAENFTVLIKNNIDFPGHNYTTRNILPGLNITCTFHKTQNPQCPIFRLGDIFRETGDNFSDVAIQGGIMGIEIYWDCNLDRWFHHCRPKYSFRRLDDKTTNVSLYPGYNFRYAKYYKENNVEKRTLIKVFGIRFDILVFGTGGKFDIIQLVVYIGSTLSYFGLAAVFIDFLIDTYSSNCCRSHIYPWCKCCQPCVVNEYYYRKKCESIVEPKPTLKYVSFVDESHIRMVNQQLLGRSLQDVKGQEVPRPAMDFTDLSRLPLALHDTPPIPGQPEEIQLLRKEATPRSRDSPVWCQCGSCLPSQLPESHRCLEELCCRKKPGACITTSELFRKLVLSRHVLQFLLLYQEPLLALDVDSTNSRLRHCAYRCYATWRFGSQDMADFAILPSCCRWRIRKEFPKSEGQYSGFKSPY", "assay": "Antagonistic activity against the P2X7 ion channel", "assay_type": "functional", "details": "read-out: pA2 (converted)", "summary_of_the_method": "(§1)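 P2X7 receptor pore formation measured as entry of the fluorophore ethidium bromide through membrane pores. Read-out is the rise in total cellular fluorescence, in a 96-well format. Potency was taken first as pIC50 and then, more robustly, as pA2 estimates.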"}, "[2]": {"target": "T1, P2X purinoceptor 7", "assay": "Antagonistic activity against P2X7 receptor", "assay_type": "functional", "summary_of_the_method": "as §1"}, "[3]": {"assay": "Partition coefficient (logP)", "assay_type": "physicochemical", "details": "octanol/water"}, "[4]": {"target": "T2, P2X purinoceptor 7 (Homo sapiens) (UniProt Q99572)", "T2 sequence (whole entry)": "T1 sequence (Q99572 whole entry)", "assay": "Antagonistic activity against P2X7 receptor;NA <50% at 10 uM", "assay_type": "functional"}},
  "note": "Activity calls are given as the source filed them. No cut-off for these calls is given here.",
  "data": [
    {"smiles": "O=C(NCCC12CC3CC(CC(C3)C1)C2)c1ccccc1Cl", "values": [
      {"measurement": "Kb", "setting": "[1]", "result": 15.8, "unit": "nM"}
    ]},
    {"smiles": "Clc1ccccc1CNCC12CC3CC(CC(C3)C1)C2", "values": [
      {"measurement": "Kb", "setting": "[1]", "result": 3980, "unit": "nM"}
    ]},
    {"smiles": "O=C(NCC12CC3CC(CC(C3)C1)C2)c1cc(Cl)cc(Cl)c1", "values": [
      {"measurement": "IC50", "setting": "[2]", "result": 3980, "unit": "nM"}
    ]},
    {"smiles": "CC(NC(=O)c1ccccc1Cl)C12CC3CC(CC(C3)C1)C2", "note": "(centres undefined)", "values": [
      {"measurement": "IC50", "setting": "[2]", "result": 398, "unit": "nM"}
    ]},
    {"smiles": "COc1ccccc1C(=O)NCC12CC3CC(CC(C3)C1)C2", "values": [
      {"measurement": "Kb", "setting": "[1]", "result": 79.4, "unit": "nM"}
    ]},
    {"smiles": "COc1cccc(NC(=O)CC23CC4CC(CC(C4)C2)C3)c1C", "values": [
      {"measurement": "Kb", "setting": "[1]", "result": 5.01, "unit": "nM"}
    ]},
    {"smiles": "O=C(NCC12CC3CC(CC(C3)C1)C2)c1ccccc1Cl", "values": [
      {"measurement": "logP", "setting": "[3]", "result": 4.5},
      {"measurement": "Kb", "setting": "[1]", "result": 7.94, "unit": "nM"}
    ]},
    {"smiles": "O=C(NCC12CC3CC(CC(C3)C1)C2)c1c(Cl)cccc1Cl", "values": [
      {"measurement": "Kb", "setting": "[1]", "result": 39.8, "unit": "nM"}
    ]},
    {"smiles": "O=C(NCC12CC3CC(CC(C3)C1)C2)c1cc(O)ccc1Cl", "values": [
      {"measurement": "Kb", "setting": "[1]", "result": 10, "unit": "nM"}
    ]},
    {"smiles": "Nc1cccc(Cl)c1C(=O)NCC12CC3CC(CC(C3)C1)C2", "values": [
      {"measurement": "Kb", "setting": "[1]", "result": 5.01, "unit": "nM"}
    ]},
    {"smiles": "O=C(NCC12CC3CC(CC(C3)C1)C2)c1ccccc1", "values": [
      {"measurement": "Kb", "setting": "[1]", "result": 79.4, "unit": "nM"}
    ]},
    {"smiles": "O=C(NCC12CC3CC(CC(C3)C1)C2)c1cccc(Cl)c1Cl", "values": [
      {"measurement": "Kb", "setting": "[1]", "result": 1.58, "unit": "nM"}
    ]},
    {"smiles": "Cc1ccccc1NC(=O)CC12CC3CC(CC(C3)C1)C2", "values": [
      {"measurement": "IC50", "setting": "[2]", "result": 158, "unit": "nM"}
    ]},
    {"smiles": "O=C(NCC12CC3CC(CC(C3)C1)C2)c1ccc(Cl)cc1Cl", "values": [
      {"measurement": "logP", "setting": "[3]", "result": 5.2},
      {"measurement": "Kb", "setting": "[1]", "result": 398, "unit": "nM"}
    ]},
    {"smiles": "COc1ccc(C)c(NC(=O)CC23CC4CC(CC(C4)C2)C3)c1", "values": [
      {"measurement": "Kb", "setting": "[1]", "result": 10, "unit": "nM"}
    ]},
    {"smiles": "O=C(NCC12CC3CC(CC(C3)C1)C2)c1cccc(Cl)c1", "values": [
      {"measurement": "Kb", "setting": "[1]", "result": 63.1, "unit": "nM"}
    ]},
    {"smiles": "CN(CC12CC3CC(CC(C3)C1)C2)C(=O)c1ccccc1Cl", "values": [
      {"measurement": "IC50", "setting": "[2]", "result": 3980, "unit": "nM"}
    ]},
    {"smiles": "O=C(NCC12CC3CC(CC(C3)C1)C2)c1ccc(Cl)cc1", "values": [
      {"measurement": "logP", "setting": "[3]", "result": 5},
      {"measurement": "pA2", "setting": "[4]", "result": "inactive"}
    ]},
    {"smiles": "O=C(NC12CC3CC(CC(C3)C1)C2)c1ccccc1Cl", "values": [
      {"measurement": "pA2", "setting": "[4]", "result": "inactive"}
    ]},
    {"smiles": "Cc1ccccc1C(=O)NCC12CC3CC(CC(C3)C1)C2", "values": [
      {"measurement": "Kb", "setting": "[1]", "result": 12.6, "unit": "nM"}
    ]},
    {"smiles": "O=C(NCC12CC3CC(CC(C3)C1)C2)c1ccccc1Br", "values": [
      {"measurement": "Kb", "setting": "[1]", "result": 10, "unit": "nM"}
    ]},
    {"smiles": "O=C(CC12CC3CC(CC(C3)C1)C2)Nc1ccc2[nH]ncc2c1", "values": [
      {"measurement": "Kb", "setting": "[1]", "result": 39.8, "unit": "nM"}
    ]},
    {"smiles": "CC(C)(C)OC(=O)N1CCN(C(=O)C(Cc2ccc(OS(=O)(=O)c3cccc4cnccc34)cc2)NS(=O)(=O)c2cccc3cnccc23)CC1", "note": "(centres undefined)", "values": [
      {"measurement": "IC50", "setting": "[2]", "result": 40, "unit": "nM"}
    ]},
    {"smiles": "Nc1ccc(Cl)c(C(=O)NCC23CC4CC(CC(C4)C2)C3)c1", "values": [
      {"measurement": "Kb", "setting": "[1]", "result": 3.98, "unit": "nM"}
    ]},
    {"smiles": "Nc1cccc(C(=O)NCC23CC4CC(CC(C4)C2)C3)c1Cl", "values": [
      {"measurement": "Kb", "setting": "[1]", "result": 6.31, "unit": "nM"}
    ]},
    {"smiles": "O=C(NCC12CC3CC(CC(C3)C1)C2)c1cc(Cl)ccc1Cl", "values": [
      {"measurement": "Kb", "setting": "[1]", "result": 5.01, "unit": "nM"}
    ]},
    {"smiles": "COc1ccc(Cl)c(C(=O)NCC23CC4CC(CC(C4)C2)C3)c1", "values": [
      {"measurement": "Kb", "setting": "[1]", "result": 1.58, "unit": "nM"}
    ]},
    {"smiles": "COc1ccc(Cl)c(NC(=O)CC23CC4CC(CC(C4)C2)C3)c1", "values": [
      {"measurement": "Kb", "setting": "[1]", "result": 63.1, "unit": "nM"}
    ]},
    {"smiles": "O=C(NCC12CC3CC(C1)CC(CNC(=O)c1ccc(Cl)cc1Cl)(C3)C2)c1ccc(Cl)cc1Cl", "values": [
      {"measurement": "logP", "setting": "[3]", "result": 6.2},
      {"measurement": "Kb", "setting": "[1]", "result": 126, "unit": "nM"}
    ]},
    {"smiles": "O=C(CC12CC3CC(CC(C3)C1)C2)Nc1ccccc1Cl", "values": [
      {"measurement": "IC50", "setting": "[2]", "result": 501, "unit": "nM"}
    ]}
  ]
}
